PMC5242338 (Molecular imaging and biology : MIB : the official …, 2016)
Where a SMILES comes first, the peptide text is derived from it. Bridges are numbered along the chain shown (N, C = ends). [ ]: non-standard residue; d: D form. The star is where a group is joined. NOTA = O=C(O)CN1CCN(CC(=O)O)CCN(CC(=O)*)CC1; 2Nal = N[C@@H](Cc1ccc2ccccc2c1)C(=O)O; Cit = NC(=O)NCCC[C@H](N)C(=O)O

Assays:
CHO-CXCR4 cells = experiment: Cell uptake, internalization and efflux of tracer; assay type: cell-based, Chinese hamster
Outline: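 CHO-CXCR4 cells (F-12K, 10 % FBS) seeded at 1×10^5/well and given 11.1 kBq (0.3 µCi) tracer at 37 °C for 5–120 min. Blocking used 10 µg/well (22 µM) unlabeled peptide for 2 h. Cells were washed twice with cold PBS, lysed in 0.1 M NaOH and γ-counted. For internalization, an extra 1 min wash in 50 mM glycine/0.1 M NaCl, pH 2.8, was added. For efflux, cells were loaded for 2 h, then given tracer-free medium. Values are % of added activity, mean of three experiments ± SD.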

CHO-CXCR4 and CHO tumors = assay type: in vivo, mice
in vivo = experiment: in vivo; parameters: species or system mice; settings: mouse, iv, 100 uCi/mouse, total radioactivity

N=C(N)NCCC[C@H](NC(=O)[C@@H]1CSSC[C@H](NC(=O)[C@H](Cc2ccc3ccccc3c2)NC(=O)[C@H](CCCNC(=N)N)NC(=O)[C@H](CCCNC(=N)N)NC(=O)CN2CCN(CC(=O)O)CCN(CC(=O)O)CC2)C(=O)N[C@@H](Cc2ccc(O)cc2)C(=O)N[C@@H](CCCNC(N)=O)C(=O)N[C@@H](CCCCN)C(=O)N[C@H](CCCCN)C(=O)N2CCC[C@H]2C(=O)N[C@@H](Cc2ccc(O)cc2)C(=O)N[C@@H](CCCNC(=N)N)C(=O)N[C@@H](CCCNC(N)=O)C(=O)N1)C(N)=O [Al[^18F]NOTA-T140] ({NOTA}-RR[2Nal]CY[Cit]K[dK]PYR[Cit]CR-NH2; disulfide 4-13)
cell uptake with blocking by unlabeled peptide (CHO-CXCR4 cells; 2 h, 10 µg/well (22 µM) unlabeled peptide): 5.11±0.35% | share of the uptake due to internalization (CHO-CXCR4 cells; 2 h, acid wash (glycine pH 2.8) removes surface-bound tracer): ~50% | efflux from the cells (CHO-CXCR4 cells; after 2 h loading at 37 °C, medium replaced): slow | reduction in CHO-CXCR4 tumor uptake on blocking (CHO-CXCR4 and CHO tumors; co-injection of 100 µg unlabeled peptide, PET 1 h post-injection): 50–60% | change of tracer uptake in the bone on blocking (CHO-CXCR4 and CHO tumors; mouse, in vivo): significantly reduced | tissue uptake at 2 h (in vivo; biodistribution: bone): 2.95 ± 0.74 %ID/g | tissue uptake at 2 h (in vivo; biodistribution: kidneys): 32.8 ± 2.62 %ID/g | tissue uptake at 2 h (in vivo; biodistribution: liver): 34.2 ± 4.98 %ID/g | tissue uptake at 2 h (in vivo; biodistribution: spleen): 6.37 ± 1.18 %ID/g
